From ChEMBL document CHEMBL3112521, “Design, synthesis and biological evaluation of (E)-2-(2-arylhydrazinyl)quinoxalines, a promising and potent new class of anticancer agents” (Bioorg Med Chem Lett, 2014)
pIC50: −log10 of the molar value.

Legend:
HCT-116 [1] = assay: Cytotoxicity against human HCT116 cells assessed as growth inhibition at 5 ug/ml by MTT assay; type: functional; conditions: read-out: GI
Summary of the method: (§1)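 Single-concentration MTT screen at 5 µg/mL across SF-295 (glioblastoma), OVCAR-8 (ovary) and HCT-116 (colon) cells. Read-out is percent growth inhibition, reported with sd.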

SF-295 [2] = assay: Cytotoxicity against human SF295 cells assessed as growth inhibition at 5 ug/ml by MTT assay; type: functional; conditions: read-out: GI; summary of the method: as §1
OVCAR-8 [3] = assay: Cytotoxicity against human OVCAR8 cells assessed as growth inhibition at 5 ug/ml by MTT assay; type: functional; conditions: read-out: GI; summary of the method: as §1
HL-60 = assay: Cytotoxicity against human HL60 cells assessed as growth inhibition by MTT assay; type: functional, cell-based
Summary of the method: (§2)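 Dose-response on HCT-116, OVCAR-8, HL-60 (leukemia) and SF-295 cells, with doxorubicin as positive control. IC50 is taken as the concentration inducing 50% inhibition of cell growth. Data come from three independent experiments, each run in triplicate.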

SF-295 [4] = assay: Cytotoxicity against human SF295 cells assessed as growth inhibition by MTT assay; type: functional, cell-based; summary of the method: as §2
HCT-116 [5] = assay: Cytotoxicity against human HCT116 cells assessed as growth inhibition by MTT assay; type: functional, cell-based; summary of the method: as §2
OVCAR-8 [6] = assay: Cytotoxicity against human OVCAR8 cells assessed as growth inhibition by MTT assay; type: functional, cell-based; summary of the method: as §2

Brc1ccccc1/C=N/Nc1cnc2ccccc2n1
inhibition of growth at 5 µg/mL (HCT-116 [1]): 23.6%
inhibition of growth at 5 µg/mL (SF-295 [2]): 35.2%
inhibition of growth at 5 µg/mL (OVCAR-8 [3]): 18%

Brc1cccc(/C=N/Nc2cnc3ccccc3n2)c1
inhibition of growth at 5 µg/mL (HCT-116 [1]): 0%
inhibition of growth at 5 µg/mL (SF-295 [2]): 14.2%
inhibition of growth at 5 µg/mL (OVCAR-8 [3]): 0%

Brc1ccc(/C=N/Nc2cnc3ccccc3n2)cc1
inhibition of growth at 5 µg/mL (HCT-116 [1]): 23.2%
inhibition of growth at 5 µg/mL (SF-295 [2]): 33.5%
inhibition of growth at 5 µg/mL (OVCAR-8 [3]): 18.2%

O=[N+]([O-])c1ccccc1/C=N/Nc1cnc2ccccc2n1
inhibition of growth at 5 µg/mL (HCT-116 [1]): 23%
inhibition of growth at 5 µg/mL (SF-295 [2]): 21.9%
inhibition of growth at 5 µg/mL (OVCAR-8 [3]): 21.8%

O=[N+]([O-])c1cccc(/C=N/Nc2cnc3ccccc3n2)c1
inhibition of growth at 5 µg/mL (HCT-116 [1]): 21%
inhibition of growth at 5 µg/mL (SF-295 [2]): 23.4%
inhibition of growth at 5 µg/mL (OVCAR-8 [3]): 16.9%

O=[N+]([O-])c1ccc(/C=N/Nc2cnc3ccccc3n2)cc1
inhibition of growth at 5 µg/mL (HCT-116 [1]): 18.6%
inhibition of growth at 5 µg/mL (SF-295 [2]): 27%
inhibition of growth at 5 µg/mL (OVCAR-8 [3]): 40.6%

Cc1ccccc1/C=N/Nc1cnc2ccccc2n1
inhibition of growth at 5 µg/mL (HCT-116 [1]): 28.7%
inhibition of growth at 5 µg/mL (SF-295 [2]): 46.4%
inhibition of growth at 5 µg/mL (OVCAR-8 [3]): 17.8%

Cc1cccc(/C=N/Nc2cnc3ccccc3n2)c1
inhibition of growth at 5 µg/mL (HCT-116 [1]): 33.4%
inhibition of growth at 5 µg/mL (SF-295 [2]): 39.8%
inhibition of growth at 5 µg/mL (OVCAR-8 [3]): 39.9%

Cc1ccc(/C=N/Nc2cnc3ccccc3n2)cc1
inhibition of growth at 5 µg/mL (HCT-116 [1]): 19.6%
inhibition of growth at 5 µg/mL (SF-295 [2]): 18.1%
inhibition of growth at 5 µg/mL (OVCAR-8 [3]): 29%

N#Cc1cccc(/C=N/Nc2cnc3ccccc3n2)c1
inhibition of growth at 5 µg/mL (HCT-116 [1]): 30.7%
inhibition of growth at 5 µg/mL (SF-295 [2]): 44.5%
inhibition of growth at 5 µg/mL (OVCAR-8 [3]): 11.5%

N#Cc1ccc(/C=N/Nc2cnc3ccccc3n2)cc1
inhibition of growth at 5 µg/mL (HCT-116 [1]): 31.6%
inhibition of growth at 5 µg/mL (SF-295 [2]): 16%
inhibition of growth at 5 µg/mL (OVCAR-8 [3]): 50.9%

Oc1ccccc1/C=N/Nc1cnc2ccccc2n1
pIC50 (HL-60): 6.09
pIC50 (SF-295 [4]): 5.64
pIC50 (HCT-116 [5]): 5.31
pIC50 (OVCAR-8 [6]): 5.46
inhibition of growth at 5 µg/mL (HCT-116 [1]): 77%
inhibition of growth at 5 µg/mL (SF-295 [2]): 61.5%
inhibition of growth at 5 µg/mL (OVCAR-8 [3]): 95.4%

Oc1cccc(/C=N/Nc2cnc3ccccc3n2)c1
inhibition of growth at 5 µg/mL (HCT-116 [1]): 29.6%
inhibition of growth at 5 µg/mL (SF-295 [2]): 27.5%
inhibition of growth at 5 µg/mL (OVCAR-8 [3]): 51.5%

Oc1ccc(/C=N/Nc2cnc3ccccc3n2)cc1
inhibition of growth at 5 µg/mL (HCT-116 [1]): 20.2%
inhibition of growth at 5 µg/mL (SF-295 [2]): 39.4%
inhibition of growth at 5 µg/mL (OVCAR-8 [3]): 67.3%

Oc1cccc(/C=N/Nc2cnc3ccccc3n2)c1O
pIC50 (HL-60): 6.50
pIC50 (SF-295 [4]): 5.90
pIC50 (HCT-116 [5]): 5.75
pIC50 (OVCAR-8 [6]): 5.97
inhibition of growth at 5 µg/mL (HCT-116 [1]): 84%
inhibition of growth at 5 µg/mL (SF-295 [2]): 81.2%
inhibition of growth at 5 µg/mL (OVCAR-8 [3]): 97.9%

Oc1ccc(/C=N/Nc2cnc3ccccc3n2)c(O)c1
inhibition of growth at 5 µg/mL (HCT-116 [1]): 85.1%
inhibition of growth at 5 µg/mL (SF-295 [2]): 85.3%
inhibition of growth at 5 µg/mL (OVCAR-8 [3]): 84.2%

Oc1ccc(O)c(/C=N/Nc2cnc3ccccc3n2)c1
inhibition of growth at 5 µg/mL (HCT-116 [1]): 89.2%
inhibition of growth at 5 µg/mL (SF-295 [2]): 50.7%
inhibition of growth at 5 µg/mL (OVCAR-8 [3]): 60.5%

Oc1ccc(/C=N/Nc2cnc3ccccc3n2)cc1O
inhibition of growth at 5 µg/mL (HCT-116 [1]): 69.4%
inhibition of growth at 5 µg/mL (SF-295 [2]): 47.6%
inhibition of growth at 5 µg/mL (OVCAR-8 [3]): 46.3%

Oc1cc(/C=N/Nc2cnc3ccccc3n2)cc(O)c1O
inhibition of growth at 5 µg/mL (HCT-116 [1]): 14.9%
inhibition of growth at 5 µg/mL (SF-295 [2]): 37.8%
inhibition of growth at 5 µg/mL (OVCAR-8 [3]): 12.8%

COc1ccccc1/C=N/Nc1cnc2ccccc2n1
inhibition of growth at 5 µg/mL (HCT-116 [1]): 4.45%
inhibition of growth at 5 µg/mL (SF-295 [2]): 21.8%
inhibition of growth at 5 µg/mL (OVCAR-8 [3]): 21%

COc1cccc(/C=N/Nc2cnc3ccccc3n2)c1
inhibition of growth at 5 µg/mL (HCT-116 [1]): 14.5%
inhibition of growth at 5 µg/mL (SF-295 [2]): 35.8%
inhibition of growth at 5 µg/mL (OVCAR-8 [3]): 41.6%

COc1ccc(/C=N/Nc2cnc3ccccc3n2)cc1
inhibition of growth at 5 µg/mL (HCT-116 [1]): -43.6%
inhibition of growth at 5 µg/mL (SF-295 [2]): 0.52%
inhibition of growth at 5 µg/mL (OVCAR-8 [3]): 14.4%

COc1cccc(/C=N/Nc2cnc3ccccc3n2)c1OC
inhibition of growth at 5 µg/mL (HCT-116 [1]): 0%
inhibition of growth at 5 µg/mL (SF-295 [2]): 22.2%
inhibition of growth at 5 µg/mL (OVCAR-8 [3]): 0%

COc1ccc(/C=N/Nc2cnc3ccccc3n2)c(OC)c1
inhibition of growth at 5 µg/mL (HCT-116 [1]): 12.8%
inhibition of growth at 5 µg/mL (SF-295 [2]): 46.9%
inhibition of growth at 5 µg/mL (OVCAR-8 [3]): 7.19%
